From article PMC5508980 (Molecular nutrition & food research, 2017)

Columns and labels:
[1] = biological target: recombinant HDAC2 (Homo sapiens, UniProt Q92769); experiment: Recombinant HDAC activity assay; format: biochemical; settings: 2 h, read-out: % HDAC activity, Class I HDACs, 2
[2] = biological target: recombinant HDAC1 (Homo sapiens, UniProt Q13547); experiment: Recombinant HDAC activity assay; format: biochemical; settings: 2 h, read-out: % HDAC activity, Class I HDACs, 1
[3] = biological target: T1, recombinant HDAC7 (Homo sapiens, UniProt Q8WUI4); experiment: Recombinant HDAC activity assay; format: biochemical; settings: 2 h, read-out: % HDAC activity, Class IIa HDACs, 7
T1 sequence (Q8WUI4 1-952): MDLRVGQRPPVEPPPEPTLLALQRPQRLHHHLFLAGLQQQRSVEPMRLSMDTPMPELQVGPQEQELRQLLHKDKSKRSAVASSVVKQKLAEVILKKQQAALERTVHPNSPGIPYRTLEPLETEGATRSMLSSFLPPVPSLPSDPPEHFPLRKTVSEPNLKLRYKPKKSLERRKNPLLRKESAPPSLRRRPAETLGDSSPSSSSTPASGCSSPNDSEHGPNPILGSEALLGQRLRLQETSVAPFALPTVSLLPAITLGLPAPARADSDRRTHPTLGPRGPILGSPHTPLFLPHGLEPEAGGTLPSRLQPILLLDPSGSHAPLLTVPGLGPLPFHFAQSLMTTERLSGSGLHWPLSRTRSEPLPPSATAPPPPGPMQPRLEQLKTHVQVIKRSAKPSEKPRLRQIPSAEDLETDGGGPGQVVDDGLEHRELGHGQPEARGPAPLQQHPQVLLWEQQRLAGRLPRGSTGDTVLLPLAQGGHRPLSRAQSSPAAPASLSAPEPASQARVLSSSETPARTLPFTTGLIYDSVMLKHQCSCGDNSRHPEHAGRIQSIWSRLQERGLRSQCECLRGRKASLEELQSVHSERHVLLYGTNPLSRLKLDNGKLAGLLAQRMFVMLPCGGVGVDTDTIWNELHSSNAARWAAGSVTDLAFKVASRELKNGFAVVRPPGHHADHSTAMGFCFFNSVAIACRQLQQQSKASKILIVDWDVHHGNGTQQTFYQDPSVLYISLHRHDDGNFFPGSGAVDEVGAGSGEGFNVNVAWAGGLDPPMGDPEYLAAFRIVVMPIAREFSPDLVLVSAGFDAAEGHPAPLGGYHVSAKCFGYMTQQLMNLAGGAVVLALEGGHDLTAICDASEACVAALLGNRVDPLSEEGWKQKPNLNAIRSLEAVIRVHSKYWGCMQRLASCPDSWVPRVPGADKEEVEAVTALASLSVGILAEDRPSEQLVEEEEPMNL

[4] = test system: HDAC activity in bovine cardiac tissue; experiment: Natural product library screen with class-selective HDAC substrates; format: biochemical; settings: 2 hours treatment
Procedure, shortened: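 The screen covered 131 natural compounds against bovine cardiac tissue lysate at 30 µg protein/well in PBS (pH 7.4 lysis buffer with Triton X-100 and NaCl). Test compound for 2 h, then separate class I, IIa or IIb fluorogenic acyl-lysine-AMC substrates for 2 h at 37 °C. Developer (Triton X-100, 3 µM TSA, 0.75 mg/ml trypsin) for 20 min; fluorescence read at 360/460 nm.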

[5] = biological target: recombinant HDAC3 (Homo sapiens, UniProt O15379); experiment: Recombinant HDAC activity assay; format: biochemical; settings: 2 h, read-out: % HDAC activity, Class I HDACs, 3
Chain of recombinant HDAC3 (O15379 whole entry): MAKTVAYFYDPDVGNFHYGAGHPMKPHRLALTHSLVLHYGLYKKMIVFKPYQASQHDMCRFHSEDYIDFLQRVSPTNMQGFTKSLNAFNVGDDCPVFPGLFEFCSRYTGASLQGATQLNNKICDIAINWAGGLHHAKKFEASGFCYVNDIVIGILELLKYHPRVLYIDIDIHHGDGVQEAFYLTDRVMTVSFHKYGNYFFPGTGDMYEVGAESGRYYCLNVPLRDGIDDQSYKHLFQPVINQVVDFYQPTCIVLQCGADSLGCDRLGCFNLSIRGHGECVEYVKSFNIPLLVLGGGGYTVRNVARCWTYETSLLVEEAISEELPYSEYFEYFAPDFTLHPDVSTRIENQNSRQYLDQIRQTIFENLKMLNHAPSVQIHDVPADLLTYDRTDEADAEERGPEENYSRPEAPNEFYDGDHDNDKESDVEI
Chain of recombinant HDAC3 (Q9Y618 395-489 partner limits assumed): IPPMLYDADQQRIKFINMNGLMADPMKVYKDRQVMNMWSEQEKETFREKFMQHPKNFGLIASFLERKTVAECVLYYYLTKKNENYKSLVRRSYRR

[6] = biological target: recombinant HDAC9 (Homo sapiens, UniProt Q9UKV0); experiment: Recombinant HDAC activity assay; format: biochemical; settings: 2 h, read-out: % HDAC activity, Class IIa HDACs, 9
Chain of recombinant HDAC9 (Q9UKV0 whole entry): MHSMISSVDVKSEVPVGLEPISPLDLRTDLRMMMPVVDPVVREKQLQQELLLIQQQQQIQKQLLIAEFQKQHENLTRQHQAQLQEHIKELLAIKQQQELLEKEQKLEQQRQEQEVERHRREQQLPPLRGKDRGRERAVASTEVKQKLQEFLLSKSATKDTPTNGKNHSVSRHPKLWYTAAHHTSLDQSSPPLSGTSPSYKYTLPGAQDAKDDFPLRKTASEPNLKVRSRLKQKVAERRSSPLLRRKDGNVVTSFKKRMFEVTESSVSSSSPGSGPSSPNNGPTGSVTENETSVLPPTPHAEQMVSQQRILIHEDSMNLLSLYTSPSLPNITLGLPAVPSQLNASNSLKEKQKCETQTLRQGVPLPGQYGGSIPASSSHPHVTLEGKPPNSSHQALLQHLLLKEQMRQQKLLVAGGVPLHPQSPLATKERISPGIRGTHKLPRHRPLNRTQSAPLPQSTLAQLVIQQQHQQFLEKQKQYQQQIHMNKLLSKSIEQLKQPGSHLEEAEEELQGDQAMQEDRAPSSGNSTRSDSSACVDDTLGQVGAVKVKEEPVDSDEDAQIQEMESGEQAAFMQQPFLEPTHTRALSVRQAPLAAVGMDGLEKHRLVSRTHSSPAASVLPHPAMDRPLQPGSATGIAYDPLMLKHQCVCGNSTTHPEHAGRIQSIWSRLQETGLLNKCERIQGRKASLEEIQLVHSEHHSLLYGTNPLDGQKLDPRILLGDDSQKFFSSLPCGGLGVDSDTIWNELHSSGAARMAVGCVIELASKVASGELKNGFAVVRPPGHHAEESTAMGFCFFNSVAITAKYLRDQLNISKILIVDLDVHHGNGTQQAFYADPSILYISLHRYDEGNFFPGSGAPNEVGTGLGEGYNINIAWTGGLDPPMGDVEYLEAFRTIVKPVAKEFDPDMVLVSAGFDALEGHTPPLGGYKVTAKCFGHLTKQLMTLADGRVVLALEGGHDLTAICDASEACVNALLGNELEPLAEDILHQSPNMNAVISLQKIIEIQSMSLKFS

[7] = biological target: T2, recombinant HDAC8 (Homo sapiens, UniProt Q9BY41); experiment: Recombinant HDAC activity assay; format: biochemical; settings: 2 h, read-out: % HDAC activity, Class I HDACs, 8
T2 sequence (Q9BY41 1-377): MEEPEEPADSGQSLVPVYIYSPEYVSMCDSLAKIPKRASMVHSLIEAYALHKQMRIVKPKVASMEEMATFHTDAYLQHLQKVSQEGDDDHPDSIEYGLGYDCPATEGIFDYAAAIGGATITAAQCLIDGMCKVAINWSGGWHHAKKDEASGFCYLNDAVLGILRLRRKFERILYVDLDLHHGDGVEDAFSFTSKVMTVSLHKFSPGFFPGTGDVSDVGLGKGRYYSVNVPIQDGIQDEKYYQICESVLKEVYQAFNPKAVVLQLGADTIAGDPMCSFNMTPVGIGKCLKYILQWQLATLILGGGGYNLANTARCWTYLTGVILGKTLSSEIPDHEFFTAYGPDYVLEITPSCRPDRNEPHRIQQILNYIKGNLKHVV

[8] = biological target: recombinant HDAC5 (Homo sapiens, UniProt Q9UQL6); experiment: Recombinant HDAC activity assay; format: biochemical; settings: 2 h, read-out: % HDAC activity, Class IIa HDACs, 5
Chain of recombinant HDAC5 (Q9UQL6 whole entry): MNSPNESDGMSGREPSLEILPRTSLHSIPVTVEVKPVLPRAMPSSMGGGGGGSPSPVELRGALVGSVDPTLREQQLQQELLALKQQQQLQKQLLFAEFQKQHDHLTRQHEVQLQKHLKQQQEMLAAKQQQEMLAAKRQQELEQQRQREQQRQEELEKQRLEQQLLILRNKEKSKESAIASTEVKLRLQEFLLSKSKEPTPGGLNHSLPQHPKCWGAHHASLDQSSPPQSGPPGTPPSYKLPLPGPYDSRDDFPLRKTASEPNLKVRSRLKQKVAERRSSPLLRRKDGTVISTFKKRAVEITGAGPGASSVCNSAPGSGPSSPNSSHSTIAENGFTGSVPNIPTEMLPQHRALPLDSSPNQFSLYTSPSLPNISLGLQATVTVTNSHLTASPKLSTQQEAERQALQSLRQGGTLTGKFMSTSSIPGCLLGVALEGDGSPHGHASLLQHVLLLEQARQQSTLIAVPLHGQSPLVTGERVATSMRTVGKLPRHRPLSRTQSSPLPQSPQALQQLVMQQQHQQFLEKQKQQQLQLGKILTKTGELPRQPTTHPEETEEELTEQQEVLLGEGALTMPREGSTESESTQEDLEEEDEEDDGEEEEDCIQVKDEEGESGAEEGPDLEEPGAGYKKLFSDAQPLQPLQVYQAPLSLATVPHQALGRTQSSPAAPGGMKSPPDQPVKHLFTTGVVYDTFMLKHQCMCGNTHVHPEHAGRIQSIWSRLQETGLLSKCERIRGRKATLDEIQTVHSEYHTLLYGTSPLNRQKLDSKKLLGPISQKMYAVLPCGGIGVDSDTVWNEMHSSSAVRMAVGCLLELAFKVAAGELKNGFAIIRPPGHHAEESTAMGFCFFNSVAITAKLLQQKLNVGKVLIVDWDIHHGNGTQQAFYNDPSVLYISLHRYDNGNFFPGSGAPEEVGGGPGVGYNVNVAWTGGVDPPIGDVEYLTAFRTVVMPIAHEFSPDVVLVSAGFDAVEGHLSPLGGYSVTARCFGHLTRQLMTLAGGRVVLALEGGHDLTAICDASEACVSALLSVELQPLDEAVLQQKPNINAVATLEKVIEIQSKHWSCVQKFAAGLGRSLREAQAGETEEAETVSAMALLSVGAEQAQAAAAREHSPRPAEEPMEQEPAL

[9] = test system: H9c2 cells; experiment: Acetyl-H3K9/14 immunoblot of whole cell extract; format: cell-based, rat; settings: H9c2 myocytes, 50 µM, 2 hours
Procedure, shortened: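 H9c2 cells were grown in DMEM with 10% FBS and treated at 90% confluence for 2 h with test compound or DMSO, with TSA as positive control. Washed in ice-cold PBS, lysed in PBS pH 7.4 with 0.5% Triton X-100 and 300 mM NaCl plus inhibitors, sonicated and clarified. SDS-PAGE, nitrocellulose, acetyl-H3K9/14 and total H3 antibodies, chemiluminescence; densitometry; ANOVA with Tukey.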

Chain of recombinant HDAC1 (Q13547 whole entry): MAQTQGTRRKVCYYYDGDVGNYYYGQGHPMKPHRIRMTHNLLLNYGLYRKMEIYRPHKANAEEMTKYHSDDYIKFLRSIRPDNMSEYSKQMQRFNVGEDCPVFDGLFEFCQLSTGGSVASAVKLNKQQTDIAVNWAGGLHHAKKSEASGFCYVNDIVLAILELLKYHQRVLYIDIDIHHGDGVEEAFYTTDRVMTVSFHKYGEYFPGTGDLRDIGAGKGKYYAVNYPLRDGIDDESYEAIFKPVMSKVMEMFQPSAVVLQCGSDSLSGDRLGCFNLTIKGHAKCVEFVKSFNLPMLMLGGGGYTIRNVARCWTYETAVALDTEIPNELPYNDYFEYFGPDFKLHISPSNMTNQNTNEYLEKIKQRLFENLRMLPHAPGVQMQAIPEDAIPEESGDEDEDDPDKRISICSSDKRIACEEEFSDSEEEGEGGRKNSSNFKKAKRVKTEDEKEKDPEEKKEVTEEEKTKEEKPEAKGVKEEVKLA
Chain of recombinant HDAC2 (Q92769 whole entry): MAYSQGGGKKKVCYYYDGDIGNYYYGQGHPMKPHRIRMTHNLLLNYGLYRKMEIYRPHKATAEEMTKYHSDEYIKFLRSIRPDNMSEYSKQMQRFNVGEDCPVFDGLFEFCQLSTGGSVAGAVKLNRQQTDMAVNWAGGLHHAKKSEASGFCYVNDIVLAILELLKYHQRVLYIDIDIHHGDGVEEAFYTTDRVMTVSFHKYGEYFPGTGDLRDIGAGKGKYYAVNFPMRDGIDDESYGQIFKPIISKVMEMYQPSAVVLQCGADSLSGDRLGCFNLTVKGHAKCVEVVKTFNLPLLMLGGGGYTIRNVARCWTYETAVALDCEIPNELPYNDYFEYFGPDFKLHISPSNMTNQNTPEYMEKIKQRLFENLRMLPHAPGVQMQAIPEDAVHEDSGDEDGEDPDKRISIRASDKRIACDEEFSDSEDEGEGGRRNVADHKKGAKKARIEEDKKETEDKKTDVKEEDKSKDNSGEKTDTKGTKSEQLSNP

`Cc1cc(O)c2c(c1)C(=O)c1cc(O)cc(O)c1C2=O` [Emodin] showed a remaining activity at 50 µM [1] of 35%, a remaining activity at 50 µM [2] of 35.8% and a remaining activity at 50 µM [3] of 53.1%. For the same molecule, the “catalytic HDAC activity across class I, IIa and IIb substrates, effect in words” value [4] was “dose-dependent pan-HDAC inhibition”, the remaining activity at 50 µM [5] was 35.1% and the remaining activity at 50 µM [6] was 34.7%. For the same molecule, the remaining activity at 50 µM [7] was 32.3%, the remaining activity at 50 µM [8] was 31.4% and the “acetylation of histone 3 on lysine 9/14 (Ac-H3 K9/14) via immunoblot” value [9] was “increased”.
